Test results taken from ChEMBL document CHEMBL3112485, “7-Chloroquinolinotriazoles: synthesis by the azide-alkyne cycloaddition click chemistry, antimalarial activity, cytotoxicity and SAR studies” (Eur J Med Chem, 2014).

How the values were obtained:
Plasmodium falciparum = assay: Antimalarial activity against chloroquine-resistant and mefloquine-sensitive Plasmodium falciparum W2 infected in human erythrocytes after 48 hrs by HRP2-ELISA; format: functional, organism-based; details: W2, 48 h
Outline: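 Ring-stage cultures sorbitol-synchronized; RBC suspension at 0.05% parasitemia, 1.5% hematocrit in RPMI with 10% human plasma, exposed to serial compound concentrations 48 h. Background wells harvested at 24 h and subtracted. Freeze-thaw lysis, then anti-HRP2 sandwich ELISA with TMB, absorbance 450 nm. IC50 from sigmoidal dose-response versus drug-free and standard-drug controls; triplicate per concentration, experiments in duplicate.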

[1] = Cytotoxicity against human HepG2 cells after 24 hrs by MTT assay; format: cell-based
[2] = Selectivity index, ratio of CC50 for human HepG2 cells to IC50 for chloroquine-resistant and mefloquine-sensitive Plasmodium falciparum W2; format: functional

Row | Compound | IC50 (Plasmodium falciparum; read-out: IC50) | CC50 at 24 h [1] | Ratio CC50/IC50 [2] | IC50 (Plasmodium falciparum; read-out: pIC50 (converted))
1 | COc1c(F)c(F)cc(C(=O)OCc2cn(-c3ccnc4cc(Cl)ccc34)nn2)c1F | > 112 µM | > 2230 µM | <20 | –
2 | CN(C)c1ccc(-c2cn(-c3ccnc4cc(Cl)ccc34)nn2)cc1 | 40.3 µM | > 2860 µM | >71.1 | 39.8 µM
3 | Fc1ccc(-c2cn(-c3ccnc4cc(Cl)ccc34)nn2)cc1 | > 154 µM | > 3090 µM | <20 | –
4 | Cc1ccc(-c2cn(-c3ccnc4cc(Cl)ccc34)nn2)cc1 | > 156 µM | 352 µM | <2.2 | –
5 | Clc1ccc2c(-n3cc(-c4ccccc4)nn3)ccnc2c1 | > 80 µM | 574 µM | <7.2 | –
6 | OCCCc1cn(-c2ccnc3cc(Cl)ccc23)nn1 | 9.6 µM | 151 µM | 15.7 | 10 µM
7 | CC(C)(O)c1cn(-c2ccnc3cc(Cl)ccc23)nn1 | 90.3 µM | 442 µM | 4.9 | –
8 | Clc1ccc2c(-n3cc(C4CCCCC4)nn3)ccnc2c1 | > 80 µM | > 3200 µM | <40 | –
9 | COc1ccc2cc(-c3cn(-c4ccnc5cc(Cl)ccc45)nn3)ccc2c1 | > 129 µM | > 2590 µM | <20 | –
10 | O=C(OCCCc1cn(-c2ccnc3cc(Cl)ccc23)nn1)c1ccccc1 | > 128 µM | 1200 µM | <9.4 | –
11 | COc1ccc(C(=O)OCCCc2cn(-c3ccnc4cc(Cl)ccc34)nn2)cc1 | > 113 µM | 347 µM | <3 | –
12 | CCc1ccc(C(=O)OCCCc2cn(-c3ccnc4cc(Cl)ccc34)nn2)cc1 | > 119 µM | > 2550 µM | <21.4 | –
13 | O=C(OCCCc1cn(-c2ccnc3cc(Cl)ccc23)nn1)c1ccc(C(F)(F)F)cc1 | > 109 µM | > 2170 µM | <20 | –
14 | CC(C)(C)c1ccc(C(=O)OCCCc2cn(-c3ccnc4cc(Cl)ccc34)nn2)cc1 | > 112 µM | > 2230 µM | <20 | –
15 | Cc1ccc(C(=O)OCCCc2cn(-c3ccnc4cc(Cl)ccc34)nn2)cc1 | > 123 µM | > 2460 µM | <20 | –
16 | CCc1ccc(C(=O)OCc2cn(-c3ccnc4cc(Cl)ccc34)nn2)cc1 | > 128 µM | > 2550 µM | <20 | –
17 | CCc1ccccc1C(=O)OCc1cn(-c2ccnc3cc(Cl)ccc23)nn1 | > 128 µM | > 2550 µM | <20 | –
18 | CC(C)(C)c1ccc(C(=O)OCc2cn(-c3ccnc4cc(Cl)ccc34)nn2)cc1 | > 119 µM | > 2380 µM | <20 | –
19 | O=C(OCc1cn(-c2ccnc3cc(Cl)ccc23)nn1)c1ccccc1 | > 137 µM | > 2750 µM | <20 | –
20 | O=C(OCc1cn(-c2ccnc3cc(Cl)ccc23)nn1)c1ccc(C(F)(F)F)cc1 | > 116 µM | 1070 µM | <9.2 | –
21 | COc1ccc(C(=O)OCc2cn(-c3ccnc4cc(Cl)ccc34)nn2)cc1 | > 127 µM | 303 µM | <2.4 | –
22 | O=C(OCc1cn(-c2ccnc3cc(Cl)ccc23)nn1)c1ccc(Cl)cc1 | 22.5 µM | 484 µM | 21.5 | 22.9 µM
23 | CCN(CC)Cc1cn(-c2ccnc3cc(Cl)ccc23)nn1 | > 166 µM | 1850 µM | <11.2 | –
24 | CN(C)Cc1cn(-c2ccnc3cc(Cl)ccc23)nn1 | 27.4 µM | 1850 µM | 67.5 | 26.9 µM
25 | Clc1ccc2c(-n3cc(CN4CCOCC4)nn3)ccnc2c1 | > 152 µM | > 3040 µM | <20 | –
26 | Clc1ccc2c(-n3cc(CN4CCCCC4)nn3)ccnc2c1 | > 153 µM | 1110 µM | <7.2 | –
27 | OC1CCN(Cc2cn(-c3ccnc4cc(Cl)ccc34)nn2)CC1 | 40.9 µM | 930 µM | 22.7 | 40.7 µM
28 | CCN(CC)CCCC(C)Nc1ccnc2cc(Cl)ccc12 (configuration not stated) [CHLOROQUINE] | – | 810 µM | – | –
